Assay results: ChEMBL document CHEMBL1687714, “Genetic analysis of fenhexamid-resistant field isolates of the phytopathogenic fungus Botrytis cinerea” (Antimicrob Agents Chemother, 2008)
Values after ≈ are worked out from the molar mass of the structure shown. Active and inactive are the calls of the source. The rule behind the calls is not given here.

What was measured:
Assay type in all cases: functional, organism-based
Botrytis cinerea [1] = assay: Antifungal activity against HydR3 deficient Botrytis cinerea 453 harboring TELerg N369D mutant at 2 ug/ml relative to wild-type
Outline: (§1)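 In the dominance test, the recipient strains 453b and 286 were transformed with different erg27 alleles. Spores of the transformants were grown on YSS medium containing fenhexamid at different concentrations and 50 µg ml–1 hygromycin B. Parental strains were grown without hygromycin. Growth was scored after 7 days at 21°C.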

Botrytis cinerea [2] = assay: Antifungal activity against HydR3 deficient Botrytis cinerea 453 harboring TELerg F412I mutant at 2 ug/ml relative to wild-type; outline: as §1
Botrytis cinerea [3] = assay: Antifungal activity against moderately to slightly fenhexamid-resistant Botrytis cinerea 05-ABA assessed as inhibition of germ tube elongation after 24 hrs
Botrytis cinerea [4] = assay: Antifungal activity against highly fenhexamid-resistant Botrytis cinerea MK5-2 assessed as inhibition of germ tube elongation after 24 hrs; conditions: MK5-2, 24 h
Botrytis cinerea [5] = assay: Antifungal activity against moderately to slightly fenhexamid-resistant Botrytis cinerea 202 assessed as inhibition of mycelium growth measured over 5 days; conditions: Botrytis cinerea, 202, 120 h
Botrytis cinerea [6] = assay: Antifungal activity against highly fenhexamid-resistant Botrytis cinerea 05-190 assessed as inhibition of mycelium growth measured over 5 days; conditions: 05-190, 120 h
Botrytis cinerea [7] = assay: Antifungal activity against moderately to slightly fenhexamid-resistant Botrytis cinerea 57 assessed as inhibition of mycelium growth measured over 5 days; conditions: Botrytis cinerea, 57, 120 h
Botrytis cinerea [8] = assay: Antifungal activity against highly fenhexamid-resistant Botrytis cinerea 520b assessed as inhibition of mycelium growth measured over 5 days; conditions: 120 h
Botrytis cinerea [9] = assay: Antifungal activity against highly fenhexamid-resistant Botrytis cinerea MK3-31 assessed as inhibition of germ tube elongation after 24 hrs; conditions: MK3-31, 24 h
Botrytis cinerea [10] = assay: Antifungal activity against HydR3 deficient Botrytis cinerea 453 harboring TELerg F412I mutant at 5 ug/ml relative to wild-type; outline: as §1
Botrytis cinerea [11] = assay: Antifungal activity against highly fenhexamid-resistant Botrytis cinerea 533 assessed as inhibition of germ tube elongation after 24 hrs; conditions: Botrytis cinerea, 533, 24 h
Botrytis cinerea [12] = assay: Antifungal activity against highly fenhexamid-resistant Botrytis cinerea 520a assessed as inhibition of germ tube elongation after 24 hrs
Botrytis cinerea [13] = assay: Antifungal activity against highly fenhexamid-resistant Botrytis cinerea 223b assessed as inhibition of mycelium growth measured over 5 days; conditions: 120 h
Botrytis cinerea [14] = assay: Antifungal activity against highly fenhexamid-resistant Botrytis cinerea 118 assessed as inhibition of mycelium growth measured over 5 days; conditions: Botrytis cinerea, 118, 120 h
Botrytis cinerea [15] = assay: Antifungal activity against highly fenhexamid-resistant Botrytis cinerea 05-190 assessed as inhibition of germ tube elongation after 24 hrs; conditions: 05-190, 24 h
Botrytis cinerea [16] = assay: Antifungal activity against highly fenhexamid-resistant Botrytis cinerea 05-PV Reims assessed as inhibition of germ tube elongation after 24 hrs
Botrytis cinerea [17] = assay: Antifungal activity against Botrytis cinerea 286 harboring TELerg S336C mutant at 10 ug/ml relative to wild-type; outline: as §1
Botrytis cinerea [18] = assay: Antifungal activity against moderately to slightly fenhexamid-resistant Botrytis cinerea 453a assessed as inhibition of mycelium growth measured over 5 days; conditions: 120 h
Botrytis cinerea [19] = assay: Antifungal activity against moderately to slightly fenhexamid-resistant Botrytis cinerea 453b assessed as inhibition of germ tube elongation after 24 hrs
Botrytis cinerea [20] = assay: Antifungal activity against highly fenhexamid-resistant Botrytis cinerea 223a assessed as inhibition of mycelium growth measured over 5 days; conditions: 120 h
Botrytis cinerea [21] = assay: Antifungal activity against highly fenhexamid-resistant Botrytis cinerea 223a assessed as inhibition of germ tube elongation after 24 hrs
Botrytis cinerea [22] = assay: Antifungal activity against moderately to slightly fenhexamid-resistant Botrytis cinerea 454 assessed as inhibition of mycelium growth measured over 5 days; conditions: Botrytis cinerea, 454, 120 h
Botrytis cinerea [23] = assay: Antifungal activity against highly fenhexamid-resistant Botrytis cinerea 506a assessed as inhibition of germ tube elongation after 24 hrs
Botrytis cinerea [24] = assay: Antifungal activity against fenhexamid-senistive Botrytis cinerea SAS56 assessed as inhibition of germ tube elongation after 24 hrs; conditions: SAS56, 24 h
Botrytis cinerea [25] = assay: Antifungal activity against fenhexamid-senistive Botrytis cinerea B05.10 assessed as inhibition of germ tube elongation after 24 hrs; conditions: B05.10, 24 h
Botrytis cinerea [26] = assay: Antifungal activity against highly fenhexamid-resistant Botrytis cinerea 223b assessed as inhibition of germ tube elongation after 24 hrs
Botrytis cinerea [27] = assay: Antifungal activity against highly fenhexamid-resistant Botrytis cinerea MK3-1 assessed as inhibition of germ tube elongation after 24 hrs; conditions: MK3-1, 24 h
Botrytis cinerea [28] = assay: Antifungal activity against highly fenhexamid-resistant Botrytis cinerea 506a assessed as inhibition of mycelium growth measured over 5 days; conditions: 120 h
Botrytis cinerea [29] = assay: Antifungal activity against fenhexamid-senistive Botrytis cinerea B05.10 assessed as inhibition of mycelium growth measured over 5 days; conditions: B05.10, 120 h
Botrytis cinerea [30] = assay: Antifungal activity against highly fenhexamid-resistant Botrytis cinerea 118 assessed as inhibition of germ tube elongation after 24 hrs; conditions: Botrytis cinerea, 118, 24 h
Botrytis cinerea [31] = assay: Antifungal activity against highly fenhexamid-resistant Botrytis cinerea 506b assessed as inhibition of germ tube elongation after 24 hrs
Botrytis cinerea [32] = assay: Antifungal activity against highly fenhexamid-resistant Botrytis cinerea 1837 assessed as inhibition of mycelium growth measured over 5 days; conditions: Botrytis cinerea, 1837, 120 h
Botrytis cinerea [33] = assay: Antifungal activity against highly fenhexamid-resistant Botrytis cinerea 05-221 assessed as inhibition of germ tube elongation after 24 hrs; conditions: 05-221, 24 h
Botrytis cinerea [34] = assay: Antifungal activity against highly fenhexamid-resistant Botrytis cinerea 520b assessed as inhibition of germ tube elongation after 24 hrs
Botrytis cinerea [35] = assay: Antifungal activity against moderately to slightly fenhexamid-resistant Botrytis cinerea 365 assessed as inhibition of germ tube elongation after 24 hrs; conditions: Botrytis cinerea, 365, 24 h
Botrytis cinerea [36] = assay: Antifungal activity against Botrytis cinerea 286 harboring TELerg S336C mutant at 5 ug/ml relative to wild-type; outline: as §1
Botrytis cinerea [37] = assay: Antifungal activity against highly fenhexamid-resistant Botrytis cinerea 379a assessed as inhibition of mycelium growth measured over 5 days; conditions: 120 h
Botrytis cinerea [38] = assay: Antifungal activity against highly fenhexamid-resistant Botrytis cinerea 312 assessed as inhibition of germ tube elongation after 24 hrs; conditions: Botrytis cinerea, 312, 24 h
Botrytis cinerea [39] = assay: Antifungal activity against moderately to slightly fenhexamid-resistant Botrytis cinerea 454 assessed as inhibition of germ tube elongation after 24 hrs; conditions: Botrytis cinerea, 454, 24 h
Botrytis cinerea [40] = assay: Antifungal activity against moderately to slightly fenhexamid-resistant Botrytis cinerea 453a assessed as inhibition of germ tube elongation after 24 hrs
Botrytis cinerea [41] = assay: Antifungal activity against Botrytis cinerea 286 harboring TELerg S336C mutant at 1 ug/ml relative to wild-type; outline: as §1
Botrytis cinerea [42] = assay: Antifungal activity against highly fenhexamid-resistant Botrytis cinerea 533 assessed as inhibition of mycelium growth measured over 5 days; conditions: Botrytis cinerea, 533, 120 h
Botrytis cinerea [43] = assay: Antifungal activity against highly fenhexamid-resistant Botrytis cinerea 440a assessed as inhibition of germ tube elongation after 24 hrs

CC1(C(=O)Nc2ccc(O)c(Cl)c2Cl)CCCCC1 [FENHEXAMID]
Activity (Botrytis cinerea [1]): inactive | Activity (Botrytis cinerea [2]): inactive | EC50 (Botrytis cinerea [3]): 0.8 µg/mL (≈ 2.65 µM) | EC50 (Botrytis cinerea [4]): > 5 µg/mL | EC50 (Botrytis cinerea [5]): < 0.3 µg/mL | EC50 (Botrytis cinerea [6]): > 10 µg/mL | EC50 (Botrytis cinerea [7]): < 0.3 µg/mL | EC50 (Botrytis cinerea [8]): 3 µg/mL (≈ 9.93 µM) | EC50 (Botrytis cinerea [9]): > 5 µg/mL | Activity (Botrytis cinerea [10]): inactive | EC50 (Botrytis cinerea [11]): > 10 µg/mL | EC50 (Botrytis cinerea [12]): 10 µg/mL (≈ 33.1 µM) | EC50 (Botrytis cinerea [13]): > 10 µg/mL | EC50 (Botrytis cinerea [14]): > 10 µg/mL | EC50 (Botrytis cinerea [15]): > 10 µg/mL | EC50 (Botrytis cinerea [16]): > 10 µg/mL | Activity (Botrytis cinerea [17]): inactive | EC50 (Botrytis cinerea [18]): 2 µg/mL (≈ 6.62 µM) | EC50 (Botrytis cinerea [19]): 2 µg/mL (≈ 6.62 µM) | EC50 (Botrytis cinerea [20]): > 10 µg/mL | EC50 (Botrytis cinerea [21]): > 10 µg/mL | EC50 (Botrytis cinerea [22]): < 0.3 µg/mL | EC50 (Botrytis cinerea [23]): > 10 µg/mL | EC50 (Botrytis cinerea [24]): < 0.1 µg/mL | EC50 (Botrytis cinerea [25]): < 0.1 µg/mL | EC50 (Botrytis cinerea [26]): > 10 µg/mL | EC50 (Botrytis cinerea [27]): > 5 µg/mL | EC50 (Botrytis cinerea [28]): > 10 µg/mL | EC50 (Botrytis cinerea [29]): < 0.03 µg/mL | EC50 (Botrytis cinerea [30]): > 10 µg/mL | EC50 (Botrytis cinerea [31]): > 10 µg/mL | EC50 (Botrytis cinerea [32]): > 10 µg/mL | EC50 (Botrytis cinerea [33]): > 10 µg/mL | EC50 (Botrytis cinerea [34]): 8 µg/mL (≈ 26.5 µM) | EC50 (Botrytis cinerea [35]): 2 µg/mL (≈ 6.62 µM) | Activity (Botrytis cinerea [36]): inactive | EC50 (Botrytis cinerea [37]): > 10 µg/mL | EC50 (Botrytis cinerea [38]): > 10 µg/mL | EC50 (Botrytis cinerea [39]): 0.5 µg/mL (≈ 1.65 µM) | EC50 (Botrytis cinerea [40]): 3 µg/mL (≈ 9.93 µM) | Activity (Botrytis cinerea [41]): inactive | EC50 (Botrytis cinerea [42]): 10 µg/mL (≈ 33.1 µM) | EC50 (Botrytis cinerea [43]): > 10 µg/mL
